Measured values published in the array DNA melting data of Ke et al. (doi:10.1101/2024.01.08.574731).

Key:
[1] = folding enthalpy; higher = less favourable; fluorescence melt of hairpins on a sequencing array, two-state fit; settings: sodium 0.088 M
Summary of the method: (§1)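 Two-state fits, bootstrapped, provided melting temperature and folding enthalpy from Cy3 fluorescence normalised to pre-quench Cy3 and to control constructs. Library hairpins with annealed Cy3 and quencher oligos were imaged on a sequenced MiSeq flow cell in 50 mM Na-HEPES pH 8.0, 25 mM NaCl, at 2.5 °C intervals up to 60 °C. Four replicates were combined with inverse-variance weighting. A 9.35 °C upward shift was applied to fitted temperatures to match UV melts.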

[2] = melting temperature; fluorescence melt of hairpins on a sequencing array, two-state fit, raised by 9.35 °C to match UV melts; settings: sodium 0.088 M
Summary of the method: as §1

| Sequence | folding enthalpy [1] [kcal/mol] | Tm [2] [°C] |
| --- | --- | --- |
| GAGCTAGAAATAGCTC ((((((....)))))) | -33.6 | 53.4 |
| GCACCGGGAAACCAGCGC ((.(.((....)).).)) | -20.7 | 37.4 |
| GTACACCGAAAGGTTAC (((.(((....)))))) | -20.5 | 39.9 |
| GGCCCACGAAAGTGTGCC (((.(((....))).))) | -49.1 | 58.1 |
| GATCTTTGTAAGATC ((((((...)))))) | -28.8 | 45.5 |
| GCGTGCGGAAACGCACAC (.(((((....))))).) | -8.53 | 50.3 |
| GCGTTTCCACGC ((((....)))) | -22.6 | 53.5 |
| GTACTACGAAAGTATAC (((.(((....)))))) | -15.3 | 27.9 |
| GTCTACGAAAGTACAGAC ((((((....)))..))) | -18.1 | 33.4 |
| GATCAGATACTGATC ((((((...)))))) | -34.2 | 50.6 |
| GAGAGACGAAAGTCGCTC (((.(((....))).))) | -32.3 | 60.5 |
| GATCGTGTGCACGATC ((((((....)))))) | -39.3 | 59.9 |
| GATCGATTGCTCGATC ((((((....)))))) | -31.9 | 51.2 |
| GCATTCGCGAAAGCGTGC (((..(((....)))))) | -11.8 | 41.8 |
| GCAAGAGGAAACTCTCGC ((.((((....)))).)) | -25.6 | 37.6 |
| ATCAGTGAGAAATCACTGAA .................... | -14.1 | 46.2 |
| GTCACCGAAAGGTACGAC ((((((....)))..))) | -18 | 41.2 |
| GCGGTTGGAAACGATCGC (((.(.(....).).))) | -28.5 | 45.3 |
| GATCGGGACGCCGATC ((((((....)))))) | -36.6 | 59.5 |
| GCGTAGATACGC ((((....)))) | -19.8 | 52.9 |
| GTCTAGACGAAAGTCGAC (((..(((....)))))) | -13.1 | 39.6 |
| GGACGCGAAAGCGGGTCC ((((((....)))..))) | -14 | 54.2 |
| GATACCGAAAGGTAGATC ((((((....)))..))) | -18.3 | 44.6 |
| GAAGGTGGAAACACCCTC ((.((((....)))).)) | -12.1 | 33.8 |

| Sequence | folding enthalpy [1] [kcal/mol] | Tm [2] [°C] |
| --- | --- | --- |
| GCCTAGCCGAAAGGCGGC (((..(((....)))))) | -14.1 | 59.7 |
| CGACACGGAAACGTATCG (((.(((....))).))) | -28.1 | 42.3 |
| GCGGCGGTCCGC ((((....)))) | -17.6 | 58.7 |
| GACGCCGAAAGGCGCGTC ((((((....)))..))) | -9.77 | 49.6 |
| GTCAGAGGAAACTCTGGC (.(((((....))))).) | -30.4 | 50.3 |
| GCGAGATCTCGC ((((....)))) | -35.4 | 54.1 |
| GAAAGGGGAAACCCTCTC ((.((((....)))).)) | -17.3 | 26.8 |
| GTCAGCGGAAACACTGAC (((((.(....).))))) | -40.7 | 47.2 |
| GTGCGTGGAAACACGTAC ((.((((....)))).)) | -32.8 | 56.1 |
| GTGCTCGAAAGAGACCAC ((((((....)))..))) | -14.6 | 34.4 |
| GGGTGCGAAAGCACGCCC ((((((....)))..))) | -10.2 | 55.3 |
| GGACTGCGAAAGCATTCC (((.(((....))).))) | -29.8 | 48.5 |
| GGAGCCGAAAGGCTCTCC ((((((....)))..))) | -7.29 | 56.5 |
| GAGGACGGAAACGTTCTC (((.(((....))).))) | -41.9 | 51.6 |
| GATCATGGTAATGATC ((((((....)))))) | -41.1 | 56.2 |
| GAAGTGCGAAAGCATTC (((.(((....)))))) | -13.5 | 36.2 |
| GTCGGGGGAAACTCCGAC (((((.(....).))))) | -44.7 | 57.6 |
| GATCTTAGAAAGATC ((((((...)))))) | -31.3 | 41.5 |
| GAAGTACGAAAGTAATTC (((.(((....))).))) | -25.9 | 42.9 |
| GATCCCGGACGGGATC ((((((....)))))) | -34.5 | 68.5 |
| GGTTCGGGAAACCGGACC (((.(((....))).))) | -39.5 | 58.3 |
| GCTGCGCGAAAGCTCCGC ((.(.((....)).).)) | -12.3 | 38.5 |
| GCCTTGCGAAAGCTATGC ((.(.((....)).).)) | -8.48 | 44.5 |
| GCGCGGCGAAAGCAACGC (((..((....))..))) | -15.8 | 60 |

| Sequence | folding enthalpy [1] [kcal/mol] | Tm [2] [°C] |
| --- | --- | --- |
| GTGGTAGGAAACTGTCAC (((..((....))..))) | -17.3 | 32.9 |
| GGGTGCGAAAGCATACCC ((((((....)))..))) | -19.8 | 53.5 |
| GCAGTGCGAAAGCCCGGC ((.(.((....)).).)) | -18.4 | 45 |
| GGGCCGCGAAAGCGACCC (((.(((....))).))) | -29.7 | 68.8 |
| GGACTTGGAAACAAATCC (((.(((....))).))) | -12.4 | 35.3 |
| GAGCCACGAAAGTGTCTC (((.(((....))).))) | -29 | 50 |
| GCGCGTGGAAACACGCAC (.(((((....))))).) | -9.64 | 54.7 |
| GCGTCCACGAAAGTGCGC (((..(((....)))))) | -23.3 | 48.6 |
| GCGGCTAACCGC ((((....)))) | -26.2 | 56.5 |
| GATCTGCGAAAGCAATC (((.(((....)))))) | -12.2 | 27.8 |
| GATCAATGTTTTGATC ((((((....)))))) | -29.4 | 47 |
| GATCCAGCATGGATC ((((((...)))))) | -45.4 | 61.1 |
| GAGGACGAAAGTCTGCTC ((((((....)))..))) | -14.4 | 39.2 |
| GACGCCGAAAGGCTGGTC ((((((....)))..))) | -16.1 | 48 |
| GCACACGAAAGTGTCTGC ((((((....)))..))) | -15.3 | 42 |
| GCCTTACGAAAGTACGGC (((.(((....))).))) | -46.5 | 52.2 |
| GGATCAGGAAACTGATTC (.(((((....))))).) | -31.1 | 44.4 |
| GCGTTCGGACGC ((((....)))) | -25.4 | 53.5 |
| GATCACTCAAGTGATC ((((((....)))))) | -49.2 | 57 |
| GATCAACCACTTGATC ((((((....)))))) | -32.6 | 42.3 |
| GCGACCTCGAAAGAGCGC (((..(((....)))))) | -31.1 | 49.1 |
| GCGTTAGGAAACTAATGC ((.((((....)))).)) | -43.2 | 47.5 |
| GATCACGTAAGTGATC ((((((....)))))) | -30.8 | 69.3 |
| GACTGCGAAAGCAGGTC ((((((....))).))) | -13.1 | 58.1 |

| Sequence | folding enthalpy [1] [kcal/mol] | Tm [2] [°C] |
| --- | --- | --- |
| CGTAGGCGGAAACGCACG (((..(((....)))))) | -15.1 | 42.1 |
| CGATCGGAAACGAGTCG ((((((....))).))) | -24.7 | 39.9 |
| GCTGCGCGAAAGCTAAGC (((..((....))..))) | -23.4 | 44 |
| GCCCGGCGAAAGCAGTGC ((.(.((....)).).)) | -18.2 | 40.5 |
| GGCCAGGGAAACTTGGCC (((((.(....).))))) | -35.7 | 57 |
| GACAAGGGAAACCTCGTC (((.(((....))).))) | -22.6 | 34.5 |
| GGAAATCCGAAAGGATCC (((..(((....)))))) | -13.1 | 35.4 |
| GCACACACGAAAGTGTGC (((..(((....)))))) | -11.6 | 57.7 |
| GCACCCGGAAACGAGTGC ((((.((....)).)))) | -48.8 | 51.6 |
| GATCGACAGTTCGATC ((((((....)))))) | -44.4 | 49.2 |
| GGGTCTGGAAACAGGCTC (.(.(((....))).).) | -23.2 | 39.9 |
| GAAGTGCCGAAAGGCTTC (((..(((....)))))) | -7.5 | 35.5 |
| GGATCTGGAAACAGGTCC (((.(((....))).))) | -31.5 | 50.6 |
| GGAGGTGGAAACGCCTTC (.(((.(....).))).) | -26.2 | 48.5 |
| GCCCCGCGAAAGCGCAGC ((..(((....)))..)) | -7.42 | 40.3 |
| GACAAGAAATTGTC (((((....))))) | -17.2 | 37.2 |
| GATCTTTTTAAGATC ((((((...)))))) | -32.2 | 47.1 |
| GATCAATGGTTGATC ((((((...)))))) | -26.7 | 41 |
| GATCGTTCCCACGATC ((((((....)))))) | -43.2 | 53.8 |
| GCGGATTACCGC ((((....)))) | -20 | 54.9 |
| GATCCGATCCGGATC ((((((...)))))) | -33.7 | 58.5 |
